Measurements published in PubChem BioAssay AID2648 (Johns Hopkins Ion Channel Center, 2010).
Screen size: about 310,000 compounds; about 1,100 (0.35%) were called active. The sample holds actives, similar compounds and a random draw of the others, so the mix is not that of the screen.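 Rule for the calls: active = fluorescence ratio B-score, a plate-corrected score, at least three library SD, with initial intensity B-score within 5 SD; inactive = the rest.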

Target: Potassium voltage-gated channel subfamily KQT member 1 (Homo sapiens) (UniProt P51787)
Experiment: potentiators or activators of KCNQ1 channel, primary screen, cell-based, thallium flux, high-throughput (AID 2648)
Details: CHO-K1 KCNQ1, thallium flux FluxOR fluorescence, at 10 µM; active compounds read high
How it was run: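 Assay system: stable KCNQ1 CHO-K1 line; medium: assay buffer, equal DMSO in all wells; timing: 90 min dye loading and 20 min compound exposure, both at room temperature; technique: kinetic FluxOR thallium fluorescence, 10-s 1-Hz baseline, 110-s post-stimulus read; read-out basis: B score of baseline-normalized fluorescence ratio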

Sequence of Potassium voltage-gated channel subfamily KQT member 1 (Homo sapiens) (P51787 whole entry, looked up): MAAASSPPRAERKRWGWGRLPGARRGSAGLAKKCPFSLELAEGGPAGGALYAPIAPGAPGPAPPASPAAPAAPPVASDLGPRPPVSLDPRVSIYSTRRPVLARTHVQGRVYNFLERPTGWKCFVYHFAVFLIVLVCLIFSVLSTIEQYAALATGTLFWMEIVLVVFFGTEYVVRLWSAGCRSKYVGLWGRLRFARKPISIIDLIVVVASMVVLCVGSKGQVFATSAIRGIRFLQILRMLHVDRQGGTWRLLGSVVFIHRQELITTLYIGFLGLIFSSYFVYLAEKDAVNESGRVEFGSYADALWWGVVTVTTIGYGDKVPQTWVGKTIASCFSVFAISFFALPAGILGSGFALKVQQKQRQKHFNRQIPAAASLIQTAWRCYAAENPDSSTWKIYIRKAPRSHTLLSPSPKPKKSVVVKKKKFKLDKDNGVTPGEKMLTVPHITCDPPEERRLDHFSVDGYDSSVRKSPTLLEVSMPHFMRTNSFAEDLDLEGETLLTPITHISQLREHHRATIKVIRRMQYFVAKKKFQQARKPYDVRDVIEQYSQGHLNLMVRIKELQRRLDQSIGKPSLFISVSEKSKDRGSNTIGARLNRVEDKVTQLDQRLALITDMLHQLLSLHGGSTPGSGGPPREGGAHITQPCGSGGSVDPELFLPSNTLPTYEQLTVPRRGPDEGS

B-score, inactive:
O=C1/C(=C\Nc2ccccc2)CCN1c1ncccn1, CCCCn1c(N)c(N(CCC(C)C)C(=O)CC2OC(=O)c3ccccc32)c(=O)[nH]c1=O (stereo not given), CC(OC(=O)C1CC(=O)N(Cc2ccccc2)C1)C(=O)Nc1ccccc1[N+](=O)[O-] (stereo not given), O=C(N/N=C\c1cc2c(cc1Cl)OCO2)c1ccc(Br)s1, C/C(=N/NC(=S)Nc1ccccc1)c1ccc2c(c1)OCO2, Cc1ccc(C)c(NC(=O)C(OC(=O)c2ccc(C)s2)c2ccccc2)c1 (stereo not given), COC(=O)c1sccc1NS(=O)(=O)c1ccc(F)cc1F, Cc1nn(C)c(C(=O)NNC(=S)NC2CCCCC2)c1Cl, c1ccc(NCc2cccc3ccccc23)nc1, O=C1N[C@@H](Cc2ccccc2)C(=O)N2[C@H]1C[C@]1(Br)c3ccccc3N(S(=O)(=O)c3ccccc3)[C@H]21, Cc1oc2cc3oc(=O)ccc3cc2c1C, CC(=O)Nc1sc2c(c1C(c1cccc(F)c1)N1CCN(CCO)CC1)CCCC2 (stereo not given), CCOc1cc(C)c(S(=O)(=O)NCc2ccccn2)cc1C, O=C(NC1CCCCC1)c1ccc(-c2ccc(Cl)cc2)o1, CCOc1ccc(C(c2c(C)[nH][nH]c2=O)c2c(C)[nH][nH]c2=O)cc1OCC, O=[N+]([O-])c1ccccc1S(=O)(=O)Nc1cccc2cccnc12, Cc1cccc(-c2nc3ccccc3c(=O)n2NC(=O)Cc2ccc(Cl)cc2)c1, CN(CC(=O)Nc1ccc(Cl)cc1)C(=O)CNC(=O)c1ccc2ccccc2c1, COC(=O)c1sc(NC(=O)c2csc3c2CCCC3)nc1C, O=C(Oc1ccc(Br)cc1)c1cccnc1, O=C(NCCc1ccco1)C(=O)NCCC1CCCCN1S(=O)(=O)c1ccccc1 (stereo not given), CC(C)C(=O)Nc1ccc(C(=O)NNC(=O)c2cccs2)cc1, Oc1ccc(Br)cc1C=Nc1ccc2[nH]ncc2c1, CCCc1nc2sc3c(c2c(=O)n1NC(=O)CCCl)CCCC3, CCOC(=O)N1CCN(C(=O)C(C)NC(=O)c2ccco2)CC1 (stereo not given), CCO[C@H]1OC(C(=O)Nc2ccccc2)=C[C@@H](C2CC2)[C@@H]1CCCO, Cc1cccc(C(=O)N2CCN(S(=O)(=O)N3CCCCC3)CC2)c1, Cc1ccc2sc(N(CCN(C)C)C(=O)/C=C/c3cccs3)nc2c1C

B-score, active:
COc1cccc2sc(N(CCCN(C)C)C(=O)CCS(=O)(=O)c3ccccc3)nc12 8, O=C(N1CCCCC1)N1CCN(C(=O)N2CCCCC2)CC1 10, CC1=C/C(=N\OS(=O)(=O)c2ccccc2)C=CC1=O 9, Cc1cccc(NC(=S)NC(=O)c2ccc(Br)o2)c1 25, CCCc1ccc(OCC(=O)NNC(=S)NC(=O)c2ccco2)cc1 10, COc1cc(NS(=O)(=O)c2ccc3ccccc3c2)c2ncccc2c1 14, CCCC(=O)n1nc(-c2ccccc2)nc1N 20
